{
  "source": "ChEMBL document CHEMBL1130354",
  "about": "“Bicyclo[2.2.1]heptane and 6,6-dimethylbicyclo[3.1.1]heptane derivatives: orally active, potent, and selective prostaglandin D2 receptor antagonists” (J Med Chem, 1997)",
  "key": {"[1]": {"species": "Cavia porcellus", "assay": "Effect on PGD2-induced increase in vascular permeability in conjunctiva of normal guinea pigs", "format": "functional", "how_it_was_run": "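Normal guinea pigs; conjunctival microvascular permeability increase induced by topical 0.1% PGD2; dose producing 50% inhibition derived from dose–response data, n = 3–10 animals per point.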"}, "[2]": {"species": "Cavia porcellus", "assay": "Dose required to inhibit 50% of antigen-induced increase in intranasal pressure", "format": "functional", "settings": "po", "how_it_was_run": "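Oral dosing of actively sensitized guinea pigs 1 h before antigen challenge; rise in intranasal pressure recorded; dose giving 50% inhibition taken from dose–response data, n = 5–10 animals per point.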"}, "[3]": {"test_system": "Cavia porcellus", "assay": "Inhibition of increase in specific airway resistance by antigen inhalation in conscious guinea pigs (10 mg/kg)", "format": "functional", "how_it_was_run": "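Conscious guinea pigs given compound po 1 h before antigen inhalation; increase in specific airway resistance measured; percent inhibition as mean ± SEM, n = 4–11 animals/group; Student's t-test versus control.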"}, "[4]": {"target": "T1, Prostaglandin D2 receptor (Homo sapiens, UniProt Q13258)", "T1 sequence (Q13258 whole entry)": "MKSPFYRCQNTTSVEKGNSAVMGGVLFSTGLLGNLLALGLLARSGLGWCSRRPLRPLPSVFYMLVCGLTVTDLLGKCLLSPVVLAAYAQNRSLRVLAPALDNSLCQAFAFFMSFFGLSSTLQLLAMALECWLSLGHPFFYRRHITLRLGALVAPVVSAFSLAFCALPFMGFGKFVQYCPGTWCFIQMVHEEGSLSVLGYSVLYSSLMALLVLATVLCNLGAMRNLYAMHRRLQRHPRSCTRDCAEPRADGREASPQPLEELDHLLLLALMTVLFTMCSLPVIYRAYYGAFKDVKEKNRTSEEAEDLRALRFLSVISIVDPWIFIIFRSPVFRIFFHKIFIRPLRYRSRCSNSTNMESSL", "assay": "Inhibition of cAMP formation evoked by the prostaglandin D2 receptor in human platelets", "format": "functional", "how_it_was_run": "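Human platelets preincubated 10 min at 37 °C with graded compound concentrations in presence of IBMX, then stimulated 2 min with 0.1 μM PGD2; inhibition of cAMP formation measured, IC50 derived.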"}, "[5]": {"target": "T2, Thromboxane A2 receptor (Homo sapiens, UniProt P21731)", "T2 sequence (P21731 whole entry)": "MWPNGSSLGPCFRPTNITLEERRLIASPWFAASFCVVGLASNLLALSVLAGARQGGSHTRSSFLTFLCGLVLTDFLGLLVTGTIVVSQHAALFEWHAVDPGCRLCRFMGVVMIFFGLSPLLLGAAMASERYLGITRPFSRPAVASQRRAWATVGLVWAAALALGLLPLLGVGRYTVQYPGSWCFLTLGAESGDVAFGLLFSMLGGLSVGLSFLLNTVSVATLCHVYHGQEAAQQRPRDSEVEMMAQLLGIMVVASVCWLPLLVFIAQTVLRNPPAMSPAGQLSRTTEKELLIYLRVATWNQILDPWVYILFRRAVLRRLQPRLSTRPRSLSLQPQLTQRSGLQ", "assay": "Inhibition of [3H]- (+)-S-145 specific binding to human platelet membranes in TXA2 receptor (TP) assay", "how_it_was_run": "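Membranes from human platelets incubated 60 min at room temperature with 2 nM [3H](+)-S-145 plus graded compound concentrations; specific binding inhibition gives IC50.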"}, "[6]": {"species": "Cavia porcellus", "assay": "Effect on antigen-induced increase in vascular permeability in conjunctiva of guinea pig which actively sensitized with ovalbumin", "format": "functional", "how_it_was_run": "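Guinea pigs actively sensitized with ovalbumin, challenged conjunctivally with antigen; increase in conjunctival microvascular permeability measured; ED50 from dose–response data, n = 3–10 animals per point.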"}, "[7]": {"target": "Prostacyclin receptor (Homo sapiens, UniProt P43119)", "sequence (P43119 whole entry)": "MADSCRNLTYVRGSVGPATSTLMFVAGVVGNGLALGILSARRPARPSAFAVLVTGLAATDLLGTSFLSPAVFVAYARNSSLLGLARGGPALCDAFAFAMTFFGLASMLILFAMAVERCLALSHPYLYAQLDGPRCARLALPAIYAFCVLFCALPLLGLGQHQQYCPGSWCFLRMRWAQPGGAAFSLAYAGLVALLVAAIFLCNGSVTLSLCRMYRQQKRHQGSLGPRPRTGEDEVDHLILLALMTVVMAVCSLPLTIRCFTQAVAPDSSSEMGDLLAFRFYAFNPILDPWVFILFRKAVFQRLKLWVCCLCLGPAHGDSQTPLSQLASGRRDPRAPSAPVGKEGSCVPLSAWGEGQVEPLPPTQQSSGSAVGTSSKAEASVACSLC", "assay": "Inhibition of cAMP formation by carbacyclin in Prostaglandin I2 receptor (IP) assay", "format": "functional", "how_it_was_run": "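Platelets (human) preincubated 10 min at 37 °C with graded compound levels plus IBMX, then exposed 2 min to 0.1 μM carbacyclin; cAMP formation inhibition read out; IC50 is mean of two or three measurements.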"}, "[8]": {"test_system": "Cavia porcellus", "assay": "Inhibition of antigen-induced increase in intranasal pressure in actively sensitized guinea pigs at 1 mg/kg (iv)", "format": "functional", "how_it_was_run": "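Actively sensitized guinea pigs; compound given iv 10 min before antigen challenge; antigen-induced rise in intranasal pressure measured, percent inhibition reported as mean ± SEM, n = 5–10/group; Student's t-test versus control.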"}, "[9]": {"target": "T1, Prostaglandin D2 receptor", "assay": "Inhibition of [3H]PGD-2 specific binding to Prostaglandin D2 receptor from human platelet membranes", "how_it_was_run": "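Human platelet membranes incubated 60 min at 4 °C with 5 nM [3H]PGD2 and graded test compound concentrations; inhibition of specific binding measured, IC50 derived.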"}},
  "data": [
    {"compound": "CC1(C)[C@H]2C[C@H](C/C=C\\CCCC(=O)O)[C@@H](NC(=O)c3csc4ccc(F)cc34)[C@@H]1C2", "values": [
      {"measurement": "ED50", "setting": "[1]", "value": 3.5, "unit": "mg/kg"},
      {"measurement": "ED50", "setting": "[2]", "value": 1, "unit": "mg/kg"},
      {"measurement": "Inhibition", "setting": "[3]", "value": 69, "unit": "%"},
      {"measurement": "IC50", "setting": "[4]", "value": 1.8, "unit": "nM"},
      {"measurement": "IC50", "setting": "[5]", "value": 430, "unit": "nM"},
      {"measurement": "ED50", "setting": "[6]", "value": 8.9, "unit": "mg/kg"},
      {"measurement": "IC50", "setting": "[7]", "value": "> 10000", "unit": "nM"}
    ]},
    {"compound": "CC1(C)[C@H]2C[C@H](C/C=C\\CCCC(=O)O)[C@@H](NC(=O)c3csc4ccc(O)cc34)[C@@H]1C2", "values": [
      {"measurement": "ED50", "setting": "[1]", "value": 0.12, "unit": "mg/kg"},
      {"measurement": "ED50", "setting": "[2]", "value": 2.1, "unit": "mg/kg"},
      {"measurement": "inhibition in vivo at 1 mg/kg", "setting": "[8]", "value": 78, "unit": "%"},
      {"measurement": "Inhibition", "setting": "[3]", "value": 70, "unit": "%"},
      {"measurement": "IC50", "setting": "[4]", "value": 1, "unit": "nM"},
      {"measurement": "IC50", "setting": "[5]", "value": 96, "unit": "nM"},
      {"measurement": "ED50", "setting": "[6]", "value": 2, "unit": "mg/kg"},
      {"measurement": "IC50", "setting": "[7]", "value": "> 10000", "unit": "nM"}
    ]},
    {"compound": "CC1(C)[C@H]2C[C@H](C/C=C\\CCCC(=O)O)[C@@H](NC(=O)c3ccc[nH]3)[C@@H]1C2", "values": [
      {"measurement": "IC50", "setting": "[9]", "value": 32, "unit": "nM"},
      {"measurement": "IC50", "setting": "[4]", "value": 64, "unit": "nM"},
      {"measurement": "IC50", "setting": "[5]", "value": 3100, "unit": "nM"},
      {"measurement": "IC50", "setting": "[7]", "value": "> 10000", "unit": "nM"}
    ]},
    {"compound": "O=C(O)CCC/C=C\\C[C@@H]1[C@H]2CC[C@H](C2)[C@H]1NC(=O)c1ccc(/N=N/c2ccccc2)cc1", "values": [
      {"measurement": "IC50", "setting": "[9]", "value": 3000, "unit": "nM"},
      {"measurement": "IC50", "setting": "[4]", "value": "> 1000", "unit": "nM"},
      {"measurement": "IC50", "setting": "[7]", "value": 1400, "unit": "nM"}
    ]},
    {"compound": "CC1(C)[C@H]2C[C@H](C/C=C\\CCCC(=O)O)[C@@H](NC(=O)c3ccc4oc5ccccc5c4c3)[C@@H]1C2", "values": [
      {"measurement": "IC50", "setting": "[9]", "value": 32, "unit": "nM"},
      {"measurement": "IC50", "setting": "[4]", "value": 220, "unit": "nM"},
      {"measurement": "IC50", "setting": "[5]", "value": 270, "unit": "nM"},
      {"measurement": "IC50", "setting": "[7]", "value": 7500, "unit": "nM"}
    ]},
    {"compound": "CC1(C)[C@H]2C[C@H](C/C=C\\CCCC(=O)O)[C@@H](NC(=O)c3cccc4ccsc34)[C@@H]1C2", "values": [
      {"measurement": "IC50", "setting": "[4]", "value": 5.6, "unit": "nM"},
      {"measurement": "IC50", "setting": "[5]", "value": 210, "unit": "nM"},
      {"measurement": "IC50", "setting": "[7]", "value": "> 10000", "unit": "nM"}
    ]},
    {"compound": "CC1(C)[C@H]2C[C@H](C/C=C\\CCCC(=O)O)[C@@H](NC(=O)c3csc4cc(O)ccc34)[C@@H]1C2", "values": [
      {"measurement": "IC50", "setting": "[5]", "value": 410, "unit": "nM"},
      {"measurement": "IC50", "setting": "[7]", "value": "> 10000", "unit": "nM"}
    ]},
    {"compound": "O=C(O)CCC/C=C\\C[C@@H]1[C@H]2CC[C@H](C2)[C@H]1NS(=O)(=O)c1ccc2oc3ccccc3c2c1", "values": [
      {"measurement": "ED50", "setting": "[2]", "value": 3.5, "unit": "mg/kg"},
      {"measurement": "inhibition in vivo at 1 mg/kg", "setting": "[8]", "value": 82, "unit": "%"},
      {"measurement": "IC50", "setting": "[4]", "value": 70, "unit": "nM"},
      {"measurement": "IC50", "setting": "[5]", "value": 1700, "unit": "nM"},
      {"measurement": "IC50", "setting": "[7]", "value": 1500, "unit": "nM"}
    ]},
    {"compound": "COc1cc2c(cc1S(=O)(=O)N[C@@H]1[C@@H]3CC[C@@H](C3)[C@H]1C/C=C\\CCCC(=O)O)oc1ccccc12", "values": [
      {"measurement": "ED50", "setting": "[1]", "value": 1.6, "unit": "mg/kg"},
      {"measurement": "IC50", "setting": "[9]", "value": 27, "unit": "nM"},
      {"measurement": "ED50", "setting": "[2]", "value": 2.2, "unit": "mg/kg"},
      {"measurement": "inhibition in vivo at 1 mg/kg", "setting": "[8]", "value": 80, "unit": "%"},
      {"measurement": "IC50", "setting": "[4]", "value": 68, "unit": "nM"},
      {"measurement": "IC50", "setting": "[5]", "value": "> 10000", "unit": "nM"},
      {"measurement": "ED50", "setting": "[6]", "value": 6.6, "unit": "mg/kg"},
      {"measurement": "IC50", "setting": "[7]", "value": 5900, "unit": "nM"}
    ]},
    {"compound": "O=C(O)CCC/C=C\\C[C@@H]1[C@H]2CC[C@H](C2)[C@H]1NS(=O)(=O)c1ccc2cc(-c3ccccc3)[nH]c2c1", "values": [
      {"measurement": "IC50", "setting": "[9]", "value": 47, "unit": "nM"},
      {"measurement": "ED50", "setting": "[2]", "value": 7.2, "unit": "mg/kg"},
      {"measurement": "inhibition in vivo at 1 mg/kg", "setting": "[8]", "value": 60, "unit": "%"},
      {"measurement": "IC50", "setting": "[4]", "value": 120, "unit": "nM"},
      {"measurement": "IC50", "setting": "[5]", "value": 1200, "unit": "nM"},
      {"measurement": "IC50", "setting": "[7]", "value": "> 10000", "unit": "nM"}
    ]},
    {"compound": "CC1(C)[C@H]2C[C@H](C/C=C\\CCCC(=O)O)[C@@H](NC(=O)c3csc4ccccc34)[C@@H]1C2", "values": [
      {"measurement": "IC50", "setting": "[5]", "value": 380, "unit": "nM"},
      {"measurement": "IC50", "setting": "[7]", "value": "> 10000", "unit": "nM"}
    ]}
  ]
}
